# Assay outcomes as filed in PubChem BioAssay.
# An excerpt weighted towards active compounds, which were near 2.6% of everything screened.
# S100A4 inh HTS = S100A4-myosin IIA interaction inhibition; P26447; S100A4/TAMRA-MyoIIA peptide fluorescence polarization; inhibition, % at 10.7 µM; 360,000 tested, 0.14% active;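 active = mean inhibition of at least 70% across replicates, with every replicate also reaching that level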
# Target sequence (P26447 whole entry, looked up): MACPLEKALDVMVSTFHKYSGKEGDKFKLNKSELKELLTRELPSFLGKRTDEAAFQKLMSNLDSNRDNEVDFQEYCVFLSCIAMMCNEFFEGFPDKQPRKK
#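 Material: S100A4 monomer protein / Buffer or medium: 50 mM HEPES pH 7.2, 10 mM CaCl2, 100 mM KCl / Times: 5 min incubation before reading / Benchmarks: neutral control DMSO, positive control TFP / Reagent: labelled myosin peptide probe, 5 nM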
# FN deposition inh = fibronectin deposition inhibition; 350,000 tested, 0.086% active; AID 743247; AH1F fibroblasts, Alexa488-fibronectin deposition fluorescence, overnight; inhibition, % at 12.6 µM;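 active = mean inhibition across replicates of 30% or more, regardless of how many single replicates reach that level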;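 also: positive control wells lacked labelled fibronectin entirely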
#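 Measured by – fluorescence 485/525 nm · System – AH1F fibroblast monolayer, labelled fibronectin deposition · Amount – 10000 cells per well · Buffer or medium – serum-reduced DMEM (2% serum) · Doses – single dose, pinned · Also added – fluorescent fibronectin at 24 nM final · Schedule – 1 h cell attachment, overnight exposure to compound and label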
# Env fusion inh = inhibitors of HIV Env-mediated cell fusion | AID 651610 | HeLa-JRFL Env/CEM21 cell fusion, luciferase | 360,000 tested, 1.1% active | inhibition, % at 12.3 µM;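 active = mean replicate inhibition score of at least 50 and every replicate individually at or above 50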;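 also: 0% = plate neutral controls and 100% = maraviroc near 300 nM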
# miR-122 sensor = miR-122 inhibition in Huh7 cells; 340,000 tested, 0.3% active; activation (reporter increase), % at 12.5 µM; Huh7 miR-122 Renilla luciferase sensor, 48 h; neutral wells = 0, positive control = 100;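 active = mean replicate activation score at least 90 and every replicate individually at or above 90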;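 also: higher luciferase means less miR-122 activity so hits act as miR-122 inhibitors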
# Vif inh = inhibitors of HIV Vif; AID 602346; HEK293T cells, Vif self-association by quenched fluorescence, imaging, 24 h; inhibition, % at 7.49 µM; 340,000 tested, 0.35% active; in the data active = inhibition above about 50%, passing the limit was not always enough
# rRNA inh HTS = inhibitors of bacterial rRNA selective over humanized ribosomes; E. coli WT GFP vs humanized-ribosome RFP mutants, fluorescence, 24 h; hits give low values; DMSO median 0, no signal -100; GFP signal change (wild-type ribosome), % (concentration not given with the values); 350,000 tested, 1.6% active;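 active = significant combined selectivity score with lowered wild-type GFP, culture density cut under 30%, mutant RFP and density less affected; inactive = any of these conditions unmet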
# miR-27b qPCR = selectivity of miR-122 inhibitors: effect on miR-27b in Huh7; shares compounds with miR-122 sensor; Huh7 miR-27b levels, qRT-PCR, 48 h; relative miR-27b level (unnormalised ratio), ratio at 35 µM; 35 tested, under 10 active; AID 687039;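 active = compounds lowering miR-27b whose fitted half-maximal dose is at most twice their top tested dose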
# * = called active by the depositor; . = not tested or not shown; ! = not active in a repeat; [ ] = remark or other dose.
SMILES,S100A4 inh HTS,FN deposition inh,Env fusion inh,miR-122 sensor,Vif inh,rRNA inh HTS,others
O=S(=O)(Nc1cccc2ccccc12)c1cccc2nonc12,-7,10,-3,1,2,-27*,
COc1ccc(S(=O)(=O)Nc2ccc(OC(F)F)cc2)c2cccnc12,.,.,.,.,.,.,miR-27b qPCR=0.93
O=C(CSCc1ccccc1)NCc1ccc2c(c1)OCO2,.,2,-10,1,0,.,
O=S(=O)(N[C@@H]1CC[C@H](CCn2cc(-c3cccc(F)c3)nn2)O[C@@H]1CO)c1ccc(F)cc1,57,-1,9[16.7 µM],.,.,-7,
Cc1ccc(NS(=O)(=O)c2cccc3nsnc23)cc1C,0,-1,-62,114*,-7,-14,
C[C@H](O)C#Cc1ccc2c(c1)O[C@@H](CN(C)C(=O)c1ccccc1)[C@H](C)CN([C@@H](C)CO)S2(=O)=O,1,2,-1[16.7 µM],-4[16.7 µM],.,1,
COc1ccc(S(=O)(=O)Nc2cccc3c2O[C@H](CN(C)Cc2ccc(Cl)c(Cl)c2)[C@@H](C)CN([C@H](C)CO)C3=O)cc1,-12,-5,-4[16.7 µM],98*!,4,-4,
Cn1cnc(CCNC(=O)C[C@@H]2CC[C@H]3[C@@H](COC[C@H](O)CN3C(=O)C3CC3)O2)c1,6,-11,.,2[16.7 µM],.,-12,
C[C@@H]1CN([C@H](C)CO)C(=O)Cc2cc(NC(=O)Nc3ccc(C(F)(F)F)cc3)ccc2O[C@@H]1CN(C)S(=O)(=O)c1ccc(Cl)cc1,-4,.,0[16.7 µM],11[16.7 µM],.,6,
CC(C)NC(=O)N1[C@H](CO)[C@@H]2c3ccccc3N(C(=O)C3CC3)C[C@@H]21,2,.,.,33[16.7 µM],.,1,
COc1ccc(C(C)(C)C)cc1S(=O)(=O)NCC1CCCO1 (stereo not given),2,1,4,170*,1,6,miR-27b qPCR=0.81
CN1C(=O)S/C(=C\c2ccc(-n3cncn3)cc2)C1=O,-4,-2,-16,-20,-4,-22*,
CC(NC(=O)c1cc(S(=O)(=O)N(C)C)ccc1N1CCCC1)C1CC2CCC1C2 (stereo not given),10,2,72*,.,-2,18,
CCOC(=O)COC(=O)c1ccc(O)cc1,.,4,-14,3,6,.,
CC(=O)C1=C(O)C(=O)N(c2ccc(O)cc2)C1c1ccc([N+](=O)[O-])cc1 (stereo not given),5,36*,16,-1,-4,15,
CO[C@H]1CN(C)C(=O)c2ccc(NS(C)(=O)=O)cc2OC[C@@H](C)N(CC2CCOCC2)C[C@H]1C,-6,-7,11[16.7 µM],-4[16.7 µM],.,5,
O=C(N/N=C/c1cccnc1)c1cc(-c2cccs2)nc2ccccc12,.,-1,11,10,6,.,
COc1ccccc1NC(=O)N1C[C@@H](O)COC[C@H]2O[C@@H](CC(=O)NCCc3ccccc3)CC[C@@H]21,5,-4,.,-5[16.7 µM],.,-4,
O=C(Nc1ccc2ccccc2c1)c1ccc(Cl)cc1Cl,6,-1,-358,.,-4,-1,miR-27b qPCR=1.5
O=S(=O)(c1ccc2c(c1)CCCN2)N1CCC[C@@H]2CCCC[C@H]21,.,.,.,.,.,.,miR-27b qPCR=1.5
CC[C@]12c3[nH]c4ccccc4c3CCN1C(=O)C(CC(=O)NC(C)(C)C)C[C@@H]2C(=O)N1CCN(C(=O)C2CC2)CC1 (stereo not given in full),4,12,.,7,.,5,
O=C(Cn1nc(C(F)F)cc1C(F)F)NNC(=S)Nc1ccc(F)cc1,.,5,-26,9,10,.,
Cc1ccc(C(C)C)cc1S(=O)(=O)Nc1cccnc1,1,-1,-2,380*,-8,2,miR-27b qPCR=0.78
O=C(N/N=C/C=C/c1cccc([N+](=O)[O-])c1)C(O)c1ccccc1 (stereo not given),-5,-5,6,.,9,-2,
C[C@@H]1CN([C@@H](C)CO)C(=O)Cc2cc(NS(C)(=O)=O)ccc2O[C@@H]1CN(C)C(=O)Nc1cccc2ccccc12,-16,.,-3[16.7 µM],-4[16.7 µM],.,1,
